Experimental data: ChEMBL document CHEMBL1143333, “Amide derivatives of ethacrynic acid: synthesis and evaluation as antagonists of Wnt/beta-catenin signaling and CLL cell survival” (Bioorg Med Chem Lett, 2009)

Columns and labels:
[1] = Cytotoxicity against human CLL cells after 48 hrs by MTT method; format: functional, cell-based
How it was run: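 Freshly isolated CLL cells plated at 2.5 × 10^5 per well and exposed to compounds for 48 h. MTT added at 1/10 volume of a 5 mg/mL stock, followed by overnight incubation at 37 °C before read-out of viability.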

[2] = Inhibition of Wnt/beta-catenin signaling in human SW480 cells by fluorimetry

Row | IC50 [2] [µM] | SMILES | EC50 [1] [µM]
1 | 9.62 | C=C(CC)C(=O)c1ccc(OCC(=O)Nc2cc(Cl)ccc2C(=O)O)c(Cl)c1Cl | 13.8
2 | 2.61 | C=C(CC)C(=O)c1ccc(OCC(=O)Nc2ccc(C(=O)NC(CCC(=O)OCC)C(=O)OCC)cc2)c(Cl)c1Cl (centres undefined) | 2.1
3 | > 50 | C=C(CC)C(=O)c1ccc(OCC(=O)Nc2ccc(CC(=O)O)cc2)c(Cl)c1Cl | 3.2
4 | > 50 | C=C(CC)C(=O)c1ccc(OCC(=O)Nc2ccc(S(=O)(=O)O)cc2)c(Cl)c1Cl | > 25
5 | 3.79 | C=C(CC)C(=O)c1ccc(OCC(=O)Nc2ccc(/C=C/C(=O)OCC)cc2)c(Cl)c1Cl | 1.7
6 | 2.51 | C=C(CC)C(=O)c1ccc(OCC(=O)Nc2ccc(/C=C/C(=O)O)cc2)c(Cl)c1Cl | 3
7 | 4.88 | C=C(CC)C(=O)c1ccc(OCC(=O)Nc2ccc3c(c2)C(=O)NC3=O)c(Cl)c1Cl | 2.5
8 | 10.7 | C=C(CC)C(=O)c1ccc(OCC(=O)NCCc2c[nH]c3ccccc23)c(Cl)c1Cl | 5.9
9 | > 50 | C=C(CC)C(=O)c1ccc(OCC(=O)Nc2ccc(C(=O)O)cn2)c(Cl)c1Cl | 14.9
10 | > 50 | C=C(CC)C(=O)c1ccc(OCC(=O)NCO[N+](=O)[O-])c(Cl)c1Cl | 4.1
11 | 2.63 | C=C(CC)C(=O)c1ccc(OCC(=O)Nc2ccc3c(C)cc(=O)oc3c2)c(Cl)c1Cl | 2.8
12 | > 50 | C=C(CC)C(=O)c1ccc(OCC(=O)Nc2ccc(O)cc2)c(Cl)c1Cl | 6.4
13 | 4.76 | C=C(CC)C(=O)c1ccc(OCC(=O)Nc2ccc(C(N)=O)cc2)c(Cl)c1Cl | 3.7
14 | 5.81 | C=C(CC)C(=O)c1ccc(OCC(=O)Nc2ccc(C(=O)O)cc2)c(Cl)c1Cl | 5
15 | 3.8 | C=C(CC)C(=O)c1ccc(OCC(=O)Nc2ccc(O)c(Cl)c2)c(Cl)c1Cl | 5.5
16 | > 50 | C=C(CC)C(=O)c1ccc(OCC(=O)NCC2CCC(C(=O)O)CC2)c(Cl)c1Cl (centres undefined) | 8
17 | 5.85 | C=C(CC)C(=O)c1ccc(OCC(=O)Nc2cccc(C(=O)O)c2)c(Cl)c1Cl | 20.6
18 | > 50 | C=C(CC)C(=O)c1ccc(OCC(=O)Nc2ccc(C(=O)O)c(O)c2)c(Cl)c1Cl | > 25
19 | 11.4 | C=C(CC)C(=O)c1ccc(OCC(=O)Nc2ccc(C(=O)OC)cc2)c(Cl)c1Cl | 4.1
20 | 2.97 | C=C(CC)C(=O)c1ccc(OCC(=O)Nc2ccc3c(c2)C(=O)c2ccccc2C3=O)c(Cl)c1Cl | 2.1
21 | > 50 | C=C(CC)C(=O)c1ccc(OCC(=O)NCCCN2CCCC2=O)c(Cl)c1Cl | 13.8

Row | IC50 [2] [µM] | SMILES | EC50 [1] [µM]
22 | > 50 | C=C(CC)C(=O)c1ccc(OCC(=O)NC(CS)C(=O)OCC)c(Cl)c1Cl (centres undefined) | 4.8
23 | 1.81 | C=C(CC)C(=O)c1ccc(OCC(=O)Nc2ccc(/C=C/C(=O)NO)cc2)c(Cl)c1Cl | 2.6
24 | 6.84 | C=C(CC)C(=O)c1ccc(OCC(=O)Nc2ccc(C#N)cc2)c(Cl)c1Cl | 7.8
25 | > 50 | C=C(CC)C(=O)c1ccc(OCC(=O)Nc2ccc(Cl)c(C(=O)O)c2)c(Cl)c1Cl | 15.9
26 | > 50 | C=C(CC)C(=O)c1ccc(OCC(=O)NCCO)c(Cl)c1Cl | > 25
27 | 5.06 | C=C(CC)C(=O)c1ccc(OCC(=O)Nc2ccc(C(C)=O)cc2)c(Cl)c1Cl | 3.9
28 | > 50 | C=C(CC)C(=O)c1ccc(OCC(=O)Nc2nc(/C(=N\OC)C(=O)O)cs2)c(Cl)c1Cl | > 25
29 | 4.86 | C=C(CC)C(=O)c1ccc(OCC(=O)Nc2nc3ccccc3s2)c(Cl)c1Cl | 1.5
30 | > 50 | C=C(CC)C(=O)c1ccc(OCC(=O)NCCN2CCOCC2)c(Cl)c1Cl | 6.4
31 | 2.93 | C=C(CC)C(=O)c1ccc(OCC(=O)Nc2ccc(Cc3ccc(N4C(=O)C5C6C=CC(C6)C5C4=O)cc3)cc2)c(Cl)c1Cl (centres undefined) | 1.8
32 | 2.93 | C=C(CC)C(=O)c1ccc(OCC(=O)Nc2ccc3cc(C(=O)O)ccc3c2)c(Cl)c1Cl | 3.7
33 | 4.42 | C=C(CC)C(=O)c1ccc(OCC(=O)Nc2ccc([C@]3(CC)CCC(=O)NC3=O)cc2)c(Cl)c1Cl | 2.8
34 | 9.89 | C=C(CC)C(=O)c1ccc(OCC(=O)NO)c(Cl)c1Cl | 4.5
35 | 4.23 | C=C(CC)C(=O)c1ccc(OCC(=O)Nc2ccc(O)c([N+](=O)[O-])c2)c(Cl)c1Cl | 7.4
36 | 6.58 | C=C(CC)C(=O)c1ccc(OCC(=O)Nc2ccc3c(c2)C(O)N=NC3O)c(Cl)c1Cl (centres undefined) | 8.5
37 | 3.62 | C=C(CC)C(=O)c1ccc(OCC(=O)Nc2ccc3nc[nH]c3c2)c(Cl)c1Cl | 3.2
38 | > 50 | C=C(CC)C(=O)c1ccc(OCC(=O)Nc2cc(OC)c(OC)cc2C(=O)O)c(Cl)c1Cl | 21.9
39 | > 50 | C=C(CC)C(=O)c1ccc(OCC(=O)NC2CCN(CC(=O)OC)CC2)c(Cl)c1Cl | 10.6
40 | > 50 | C=C(CC)C(=O)c1ccc(OCC(=O)NCC(=O)O)c(Cl)c1Cl | > 25
41 | > 50 | CCC(C)C(=O)c1ccc(OCC(=O)O)c(Cl)c1Cl (centres undefined) | > 25
42 | 32.7 | C=C(CC)C(=O)c1ccc(OCC(=O)O)c(Cl)c1Cl [ETHACRYNIC ACID] | 9.9
